Data reported in ChEMBL document CHEMBL1122299, “Potential cerebral perfusion agents: synthesis and evaluation of a radioiodinated vinylalkylbarbituric acid analogue” (J Med Chem, 1983).

What was measured:
Rattus norvegicus [1] = test: Distribution of radioactivity in brain tissue of rats at 2 hr after an intravenous injection; Value expressed as mean % injected dose, Range- 0.08-0.13; format: ADME, organism-based; conditions: in vivo
Method in brief: (§1)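 Female Fischer 344 rats (10–12 wk, 170–200 g; food and water ad libitum) under ether received 7.95 μCi 125I-labeled agent (sp act ~155 mCi/mmol) in pH 7.4 phosphate buffer, filtered, via lateral tail vein. Four rats per time point (2 min–1 day). Killed by cervical fracture under ether; organs excised, saline-rinsed, blotted, weighed, gamma-counted; mean % injected dose/g with range.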

Rattus norvegicus [2] = test: Distribution of radioactivity in heart tissue of rats at 1 day after an intravenous injection; Value expressed as mean % injected dose, Range- 0.02-0.02; format: ADME, organism-based; conditions: in vivo, 24 h; method in brief: as §1
Rattus norvegicus [3] = test: Ratio between the distribution of radioactivity of brain to that of blood tissue of rats at 1 day after an intravenous administration; format: ADME, organism-based; conditions: 24 h
Method in brief: (§2)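 Same rats (four per time point, 2 min–1 day) after a 7.95 μCi tail-vein dose of 125I-labeled agent in pH 7.4 phosphate buffer. Brain and blood were excised, weighed and gamma-counted as % injected dose/g. The ratio compares brain to blood radioactivity and is reported as a mean.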

Rattus norvegicus [4] = test: Distribution of radioactivity in heart tissue of rats at 1 hr after an intravenous injection; Value expressed as mean % injected dose, Range- 0.5-0.63; format: ADME, organism-based; conditions: in vivo; method in brief: as §1
Rattus norvegicus [5] = test: Ratio between the distribution of radioactivity of brain to that of blood tissue of rats at 2 hr after an intravenous administration; format: ADME, organism-based; method in brief: as §2
Rattus norvegicus [6] = test: Distribution of radioactivity in heart tissue of rats at 5 mins after an intravenous injection; Value expressed as mean % injected dose, Range- 1.13-1.29; format: ADME, organism-based; conditions: in vivo; method in brief: as §1
Rattus norvegicus [7] = test: Distribution of radioactivity in brain tissue of rats at 4 hr after an intravenous injection; Value expressed as mean % injected dose, Range- 0.03-0.04; format: ADME, organism-based; conditions: in vivo; method in brief: as §1
Rattus norvegicus [8] = test: Distribution of radioactivity in liver tissue of rats at 2 mins after an intravenous injection; Value expressed as mean % injected dose, Range- 2.91-3.53; format: ADME, organism-based; conditions: in vivo; method in brief: as §1
Rattus norvegicus [9] = test: Distribution of radioactivity in thyroid tissue of rats at 2 mins after an intravenous injection; Value expressed as mean % injected dose, Range- 6.65-8.0.8; format: ADME, organism-based, Thyroid gland; conditions: in vivo; method in brief: as §1
Rattus norvegicus [10] = test: Distribution of radioactivity in brain tissue of rats at 30 mins after an intravenous injection; Value expressed as mean % injected dose, Range- 0.25-0.37; format: ADME, organism-based; conditions: in vivo, 0.5 h; method in brief: as §1
Rattus norvegicus [11] = test: Distribution of radioactivity in liver tissue of rats at 1 hr after an intravenous injection; Value expressed as mean % injected dose, Range- 0.71-0.93; format: ADME, organism-based; conditions: in vivo; method in brief: as §1
Rattus norvegicus [12] = test: Distribution of radioactivity in liver tissue of rats at 5 mins after an intravenous injection; Value expressed as mean % injected dose, Range- 2.49-2.82; format: ADME, organism-based; conditions: in vivo; method in brief: as §1
Rattus norvegicus [13] = test: Distribution of radioactivity in thyroid tissue of rats at 2 hr after an intravenous injection; Value expressed as mean % injected dose, Range- 92-159; format: ADME, organism-based, Thyroid gland; conditions: in vivo; method in brief: as §1
Rattus norvegicus [14] = test: Distribution of radioactivity in liver tissue of rats at 1 day after an intravenous injection; Value expressed as mean % injected dose, Range- 0.02-0.02; format: ADME, organism-based; conditions: in vivo, 24 h; method in brief: as §1
Rattus norvegicus [15] = test: Ratio between the distribution of radioactivity of brain to that of blood tissue of rats at 2 min after an intravenous administration; format: ADME, organism-based; method in brief: as §2
Rattus norvegicus [16] = test: Distribution of radioactivity in blood of rats at 5 mins after an intravenous injection; Value expressed as mean % injected dose, Range-0.81-1; format: ADME, organism-based; conditions: in vivo; method in brief: as §1
Rattus norvegicus [17] = test: Distribution of radioactivity in liver tissue of rats at 30 mins after an intravenous injection; Value expressed as mean % injected dose, Range- 0.97-1.41; format: ADME, organism-based; conditions: in vivo, 0.5 h; method in brief: as §1
Rattus norvegicus [18] = test: Distribution of radioactivity in lung tissue of rats at 30 mins after an intravenous injection; Value expressed as mean % injected dose, Range- 0.65-0.87; format: ADME, organism-based; conditions: in vivo, 0.5 h; method in brief: as §1
Rattus norvegicus [19] = test: Distribution of radioactivity in lung tissue of rats at 1 hr after an intravenous injection; Value expressed as mean % injected dose, Range- 0.66-0.77; format: ADME, organism-based; conditions: in vivo; method in brief: as §1
Rattus norvegicus [20] = test: Distribution of radioactivity in heart tissue of rats at 30 mins after an intravenous injection; Value expressed as mean % injected dose, Range- 0.55-0.82; format: ADME, organism-based; conditions: in vivo, 0.5 h; method in brief: as §1
Rattus norvegicus [21] = test: Ratio between the distribution of radioactivity of brain to that of blood tissue of rats at 4 hr after an intravenous administration; format: ADME, organism-based; method in brief: as §2
Rattus norvegicus [22] = test: Distribution of radioactivity in liver tissue of rats at 2 hr after an intravenous injection; Value expressed as mean % injected dose, Range- 0.42-0.62; format: ADME, organism-based; conditions: in vivo; method in brief: as §1
Rattus norvegicus [23] = test: Distribution of radioactivity in liver tissue of rats at 4 hr after an intravenous injection; Value expressed as mean % injected dose, Range- 0.19-0.23; format: ADME, organism-based; conditions: in vivo; method in brief: as §1
Rattus norvegicus [24] = test: Distribution of radioactivity in thyroid tissue of rats at 1 day after an intravenous injection; Value expressed as mean % injected dose, Range- 406-499; format: ADME, organism-based, Thyroid gland; conditions: in vivo, 24 h; method in brief: as §1

CCC1(CCC/C=C/I)C(=O)NC(=O)NC1=O
Activity (Rattus norvegicus [1]): 0.1 | Activity (Rattus norvegicus [2]): 0.02 | Ratio (Rattus norvegicus [3]): 0.26 | Activity (Rattus norvegicus [4]): 0.56 | Ratio (Rattus norvegicus [5]): 0.14 | Activity (Rattus norvegicus [6]): 1.23 | Activity (Rattus norvegicus [7]): 0.03 | Activity (Rattus norvegicus [8]): 3.19 | Activity (Rattus norvegicus [9]): 7.64 | Activity (Rattus norvegicus [10]): 0.33 | Activity (Rattus norvegicus [11]): 0.82 | Activity (Rattus norvegicus [12]): 2.69 | Activity (Rattus norvegicus [13]): 130 | Activity (Rattus norvegicus [14]): 0.02 | Ratio (Rattus norvegicus [15]): 0.83 | Activity (Rattus norvegicus [16]): 0.9 | Activity (Rattus norvegicus [17]): 1.21 | Activity (Rattus norvegicus [18]): 0.79 | Activity (Rattus norvegicus [19]): 0.72 | Activity (Rattus norvegicus [20]): 0.71 | Ratio (Rattus norvegicus [21]): 0.07 | Activity (Rattus norvegicus [22]): 0.5 | Activity (Rattus norvegicus [23]): 0.21 | Activity (Rattus norvegicus [24]): 434
